The list is not random: actives were taken first. Their share in the collection is about 3.8%.
GPR7 antag: GPR7 receptor antagonists, primary screen, cell-based, fluorescence, single concentration. GPR7-expressing cells, fluorescence antagonist assay. 290,000 tested, 1.1% active. inhibition, % at 4.4 µM. AID 1861, 2009. Neuropeptides B/W receptor type 1 (Homo sapiens), P48145; in the data active = inhibition above about 16%, passing the limit was not always enough;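 note: cells stimulated with the agonist NPW; 0% = agonist with vehicle and 100% = vehicle without agonist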
Target sequence (P48145 whole entry, looked up): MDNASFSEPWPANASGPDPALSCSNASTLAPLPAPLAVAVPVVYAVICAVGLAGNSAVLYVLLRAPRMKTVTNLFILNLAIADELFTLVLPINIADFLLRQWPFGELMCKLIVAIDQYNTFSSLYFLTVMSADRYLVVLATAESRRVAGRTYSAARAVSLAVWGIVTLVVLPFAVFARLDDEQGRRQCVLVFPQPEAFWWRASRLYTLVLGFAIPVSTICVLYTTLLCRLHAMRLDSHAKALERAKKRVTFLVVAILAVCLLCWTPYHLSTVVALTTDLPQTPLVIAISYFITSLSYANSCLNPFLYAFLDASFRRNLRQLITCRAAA
MPTP inh: mitochondrial permeability transition pore inhibitors, primary screen, biochemical, isolated mouse mitochondria, absorbance. Ca2+ swelling absorbance, 30 min. inhibition, % at 10 µM. 360,000 tested, 1.4% active. AID 602449, 2012;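 active = inhibition of 50% or more, scaled per plate between neutral and stimulator controls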;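 note: 0% = DMSO wells given calcium and 100% = 1 mM EGTA wells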
OX1R antag-1: OX1R (HCRTR1) antagonists, primary screen, fluorescence, CHO/OX1R cells, Fluo-8 calcium, orexin A; Orexin/Hypocretin receptor type 1 (Homo sapiens), O43613; Fluo-8 calcium fluorescence; inhibition, % at 5 µM; 330,000 tested, 0.43% active;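 active = inhibition above its plate's threshold, mean inhibition of all tested compounds on the plate plus 3 SD, cut at about 37% in these data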;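 note: 0% = orexin A challenge wells and 100% = SB-334867-A antagonist wells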
CHO parental Ca: ATP-evoked calcium signal inhibitors, parental CHO, primary screen, counter-screen for OX1R antagonist project, cell-based, fluorescence, Fluo-8 calcium dye. 330,000 tested, 0.63% active. parental CHO-K1, ATP-induced calcium, Fluo-8 fluorescence. inhibition, % at 5.6 µM;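 active = inhibition above that plate's mean sample inhibition plus 3 SD, cut at about 26% in these data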;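 note: 0% = ATP-challenged DMSO wells and 100% = DMSO wells without ATP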
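Assay system – parental CHO cells · Reagent – ATP stimulus · Detection – intracellular calcium via Fluo-8 no-wash fluorescent dye · Evaluation – percent inhibition of ATP-evoked calcium rise, normalized to controls · Controls – ATP wells versus no-ATP DMSO wells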
OX1R antag-2: antagonists of human orexin 1 receptor (OX1R). Orexin/Hypocretin receptor type 1 (Homo sapiens), O43613. OX1R-expressing cells, FRET antagonist read-out. inhibition, % at 6.6 µM. 330,000 tested, 1.8% active. AID 485270, 2010; in the data active = inhibition mostly above about 38%, no sharp cut-off; inactive = mostly below about 40%;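 note: 0% = agonist challenge alone and 100% = reference antagonist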
An asterisk follows results filed as active; . = not tested or not shown; ! = not active in a repeat.

SMILES | GPR7 antag | MPTP inh | OX1R antag-1 | CHO parental Ca | OX1R antag-2
O=C1CCN1C1(C(=O)NC2CCCCC2)CCCC1 | -2 | 0 | 5 | 6 | 5
CC(C)CCSc1cc(NCCO)c([N+](=O)[O-])c2nonc12 | 2 | 5 | -21 | -8 | 54
Cc1ccc(NC(=O)c2cccc(S(=O)(=O)NCc3ccccc3)c2)nc1 | . | 0 | 1 | 12 | 59*
C=CCC1(CC=C)CCCN1C(=O)c1cc(COc2cccc(OC)c2)on1 | -9 | 1 | -4 | 11 | 11
COc1ccc(CCNC2=CC(=O)N(c3ccc(F)cc3)C2=O)cc1 | -4 | 2 | -8 | 39* | 21
O=C(Nc1ccc2nc3n(c(=O)c2c1)CCCC3)c1cc([N+](=O)[O-])ccc1F | 13 | -1 | -4 | 8 | 52*
CC(=O)Nc1cccc(NC(=O)C(C)N2c3cccc4cccc(c34)S2(=O)=O)c1 (stereo not given) | -6 | -2 | 2 | -5 | 22
CCNC(=S)N1CCN(c2nc(-c3ccc(F)cc3)cs2)CC1 | -9 | 40 | 48* | 65* | 21
CSc1ccc(CN2CCC(C)(Oc3ccccc3)C2)cc1 (stereo not given) | . | 1 | . | . | .
COc1ccc([C@@H]2CC=C(C(=O)O)[C@H](c3ccccc3)N2S(=O)(=O)c2ccc(C)cc2)cc1OC | . | -2 | -4 | -15 | 18
O=C(CSc1ncn[nH]1)Nc1ccc2c(c1)CCC2 | -3 | 1 | -6 | -5 | 6
Cc1cc(C)cc(OCC(=O)OCC(=O)Nc2c(C)n(C)n(-c3ccccc3)c2=O)c1 | -5 | 1 | -30 | 8 | 12
COC(=O)c1ccc(OCC(O)CN2C(=O)c3ccccc3C2=O)cc1 (stereo not given) | -4 | 1 | -31 | -24 | 1
CCc1ccc(S(=O)(=O)/N=C2\C=C(Nc3ccc(C(=O)O)cc3)C(=O)c3ccccc32)cc1 | -29 | 5 | -11 | -16 | 52*
Cc1ccc(C)c(N(CC(=O)NC(C)(C)C)C(=O)CCC(=O)Nc2nccs2)c1 | 0 | -1 | -15 | -20 | 2
COc1ccccc1/C=C/C(=O)OCc1nc2ccccc2c(=O)[nH]1 | 6 | 0 | 2 | -45 | 46*
CCCCNC(=O)C1c2ccccc2OCC(=O)N1CCCN1CCOCC1 (stereo not given) | . | -2 | . | . | .
C#CCn1c(=NC(=O)c2cccs2)sc2cccc(OC)c21 | -1 | 1 | -41 | 12 | 66*
Cc1ccc2cccc(NC(=S)NC(=O)c3ccnn3C)c2n1 | -3 | -1 | 22 | -45 | 48*
O=C1NCCO1 | . | -4 | -1 | -7 | 1
CSc1nnc(-c2ccc(F)cc2)o1 | -6 | -2 | -3 | -5 | 14
CCOC(=O)[C@]12CCCC=C1N(Cc1ccc3c(c1)OCO3)C(=O)[C@H](CC(=O)N1CCC(c3ccccc3)CC1)C2 | . | -1 | . | . | .
Cc1nn(C2CC(O)C(O)C(CO)O2)c(=O)[nH]c1=O (stereo not given) | . | 0 | . | . | .
CCCN(CCC)Cc1c(C(=O)N/N=C/c2cccs2)nnn1-c1nonc1N | -4 | 0 | -33 | -15 | 6
COC(=O)c1cc(C(=O)OCC(=O)NCc2cccs2)cc([N+](=O)[O-])c1 | . | 1 | -22 | -18 | 31*
SMILES | GPR7 antag | MPTP inh | OX1R antag-1 | CHO parental Ca | OX1R antag-2
CC1(C(=O)NCC2CCCO2)Oc2cccnc2NC1=O (stereo not given) | -8 | -1 | -6 | -1 | 8
O=C1C=CC(=O)N1c1cccc(-c2ccccc2)c1 | 1 | 28 | 45* | 27 | 24
CCN(CC)CCOc1ccccc1C(C)=O | 2 | -1 | -10 | -6 | 5
O=C(CNC(=O)c1ccc(Cl)cc1)NC(CO)c1ccccc1 (stereo not given) | 14 | -1 | -16 | -11 | 13
Cn1nnnc1SCC(=O)Nc1ccccc1-c1ccccc1 | 16* | -1 | -15 | -11 | 10
COc1ccc(NC(=O)CC2SC(=NCC3CCCO3)NC2=O)c([N+](=O)[O-])c1 (stereo not given) | -21 | 0 | -21 | -2 | 50*
Cc1cccc(NC(=O)c2sc(NC(=O)COc3ccccc3)c(C#N)c2C)c1C | -6 | 22 | -15 | 0 | 5
CCC(c1nnnn1Cc1cccs1)N1CCN(C2CCCC2)CC1 (stereo not given) | 20* | 2 | -17 | -2 | 12
CCC(CC)C(=O)Nc1cc([N+](=O)[O-])ccc1F | -3 | 2 | 0 | 3 | 12
COc1ccc(-n2ncc3c2CC(C)(C)CC3NC(=O)CCn2cncn2)cc1 (stereo not given) | -7 | 2 | . | . | .
COc1cc(/C=C2\S/C(=N/S(=O)(=O)c3ccc(C)cc3)NC2=O)c([N+](=O)[O-])cc1OC | -9 | 8 | -13 | -5 | 39*
COc1ccc(NC(=O)c2ccc3[nH]c(C)c(C)c3c2)c(OC)c1 | 7 | 0 | 19 | -7 | 50*
CC1CCCC(C)N1C(=O)Cn1cnc2cc([N+](=O)[O-])ccc2c1=O (stereo not given) | -8 | 0 | -13 | -24 | 114*
Cc1c(C(=O)Nc2ccncc2)sc2nc(-c3ccccc3)cn12 | -2 | 1 | -6 | 13 | 37*
Cc1ccccc1S(=O)(=O)Oc1ccccc1C(=O)Oc1ccccc1 | -4 | -2 | 27 | 39* | 30
CCc1cccc(C)c1NC(=O)CSc1ncn[nH]1 | -13 | -1 | 2 | 29* | -5
Cc1noc(C)c1COc1ccc(C(=O)Nc2nnc(CC(C)C)s2)cc1 | . | 0 | -15 | -6 | 3
CCC(CO)Oc1cc(NCc2ccc(C(C)(C)C)cc2)c2ncn(C(C)C)c2c1 (stereo not given) | . | 6 | 50 | 50* | 14
COc1ccc(NC(=O)c2cc(Br)ccc2Cl)c([N+](=O)[O-])c1 | -7 | 2 | 14 | 31* | 35
Cc1noc(C)c1CN1C(=O)c2ccc([N+](=O)[O-])cc2C1=O | -6 | 0 | -15 | -5 | 53*
COc1ccccc1C(C(=O)NC1CCCCC1)N(C(=O)c1csnn1)C1CC1 (stereo not given) | -10 | 0 | -31 | -20 | 15
CCCC1=NN(C(=O)C(=O)Nc2ccc(Br)cc2)C(O)(C(F)(F)F)C1 (stereo not given) | -9 | 22 | -12 | -3 | 50*

Screens deposited in PubChem BioAssay by several laboratories.
